Experimental data taken from ChEMBL document CHEMBL4715693, “Synthesis and antiviral properties of novel indole-based thiosemicarbazides and 4-thiazolidinones” (Bioorg Med Chem, 2016).

Assays:
[1] = system: Human immunodeficiency virus 1; assay: Antiviral activity against Human immunodeficiency virus 1 infected in human MT4 cells assessed as reduction in virus-induced cytopathic effect incubated for 3 to 6 days by light microscopic analysis; assay type: functional, organism-based; settings: Human immunodeficiency virus 1, MT4
[2] = system: Feline coronavirus; assay: Antiviral activity against Feline coronavirus infected in cat CRFK cells assessed as reduction in virus-induced cytopathic effect incubated for 3 to 6 days by light microscopic analysis; assay type: functional, organism-based; settings: Alphacoronavirus 1, CRFK
[3] = system: Respiratory syncytial virus; assay: Antiviral activity against Respiratory syncytial virus infected in human HeLa cells assessed as reduction in virus-induced cytopathic effect incubated for 3 to 6 days by light microscopic analysis; assay type: functional, organism-based
Outline: (§1)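 CPE reduction assay: virus and serial compound dilutions added together to subconfluent HeLa (vesicular stomatitis, Coxsackie B4, respiratory syncytial) or Vero (Coxsackie B4, Sindbis, Punta Toro) cultures. Incubated 3–6 days at 37 °C. […] Mean ± SEM of three independent tests.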

[4] = system: Coxsackievirus B4; assay: Antiviral activity against Human coxsackievirus B4 infected in African green monkey Vero cells assessed as reduction in virus-induced cytopathic effect incubated for 3 to 6 days by light microscopic analysis; assay type: functional, organism-based; settings: Enterovirus B; outline: as §1
[5] = system: Mammalian orthoreovirus 1; assay: Antiviral activity against Mammalian orthoreovirus 1 infected in African green monkey Vero cells assessed as reduction in virus-induced cytopathic effect incubated for 3 to 6 days by light microscopic analysis; assay type: functional, organism-based; settings: Mammalian orthoreovirus 1, Vero
[6] = system: Punta Toro virus; assay: Antiviral activity against Punta Toro virus infected in African green monkey Vero cells assessed as reduction in virus-induced cytopathic effect incubated for 3 to 6 days by light microscopic analysis; assay type: functional, organism-based; outline: as §1
[7] = Cytotoxicity against African green monkey Vero cells assessed as changes in cell morphology incubated for 3 to 6 days by light microscopy; assay type: cell-based; settings: chlorocebus sabaeus, time 3-6 day
Outline: (§2)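 Uninfected subconfluent cells (Vero or HeLa, as named) exposed to serial compound dilutions in parallel with the CPE assays, 37 °C, 3–6 days. Cell morphology examined by light microscopy; MCC = minimal concentration causing microscopically detectable changes in morphology.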

[8] = system: Influenza A virus; assay: Antiviral activity against influenza A virus infected in dog MDCK cells assessed as reduction in virus-induced cytopathic effect incubated for 3 to 6 days by light microscopic analysis; assay type: functional, organism-based; settings: Influenza A virus, MDCK
Outline: (§3)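 MDCK cells, subconfluent, received influenza A or B virus together with serial compound dilutions. Incubated 3–6 days at 35 °C.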

[9] = system: Vaccinia virus; assay: Antiviral activity against Vaccinia virus infected in human HEL cells assessed as reduction in virus-induced cytopathic effect incubated for 3 to 6 days by light microscopic analysis; assay type: functional, organism-based; settings: Orthopoxvirus vaccinia
[10] = system: Sindbis virus; assay: Antiviral activity against Sindbis virus infected in African green monkey Vero cells assessed as reduction in virus-induced cytopathic effect incubated for 3 to 6 days by light microscopic analysis; assay type: functional, organism-based; outline: as §1
[11] = system: Vesicular stomatitis virus; assay: Antiviral activity against Vesicular stomatitis virus infected in human HeLa cells assessed as reduction in virus-induced cytopathic effect incubated for 3 to 6 days by light microscopic analysis; assay type: functional, organism-based
Outline: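 CPE reduction assay: virus and serial compound dilutions added together to subconfluent HeLa (vesicular stomatitis, Coxsackie B4, respiratory syncytial) or Vero (Coxsackie B4, Sindbis, Punta Toro) cultures. Incubated 3–6 days at 37 °C. Mean ± SEM of three independent tests.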

[12] = system: Influenza B virus; assay: Antiviral activity against influenza B virus infected in dog MDCK cells assessed as reduction in virus-induced cytopathic effect incubated for 3 to 6 days by light microscopic analysis; assay type: functional, organism-based; outline: as §3
[13] = Cytotoxicity against cat CRFK cells assessed as reduction in cell viability incubated for 3 to 6 days by MTS assay; assay type: cell-based, Felis catus; settings: crfk, time 3-6 day
Outline: (§4)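 CRFK or MT4 cells were exposed to serial compound dilutions alongside the antiviral assays for 3–6 days at 37 °C.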

[14] = system: Human immunodeficiency virus 2; assay: Antiviral activity against Human immunodeficiency virus 2 infected in human MT4 cells assessed as reduction in virus-induced cytopathic effect incubated for 3 to 6 days by light microscopic analysis; assay type: functional, organism-based; settings: Human immunodeficiency virus 2, MT4
[15] = system: Human respirovirus 3; assay: Antiviral activity against Human parainfluenza virus 3 infected in African green monkey Vero cells assessed as reduction in virus-induced cytopathic effect incubated for 3 to 6 days by light microscopic analysis; assay type: functional, organism-based; settings: Human respirovirus 3, Vero
[16] = system: Coxsackievirus B4; assay: Antiviral activity against Human coxsackievirus B4 infected in human HeLa cells assessed as reduction in virus-induced cytopathic effect incubated for 3 to 6 days by light microscopic analysis; assay type: functional, organism-based; settings: Enterovirus B; outline: as §1
[17] = system: Human alphaherpesvirus 1; assay: Antiviral activity against Herpes simplex virus 1 infected in human HEL cells assessed as reduction in virus-induced cytopathic effect incubated for 3 to 6 days by light microscopic analysis; assay type: functional, cell-based; settings: Human alphaherpesvirus 1, HEL
[18] = system: MT4; assay: Cytotoxicity against human MT4 cells assessed as reduction in cell viability incubated for 3 to 6 days by MTS assay; assay type: cell-based; settings: time 3-6 day; outline: as §4
[19] = system: Human alphaherpesvirus 2; assay: Antiviral activity against Herpes simplex virus 2 infected in human HEL cells assessed as reduction in virus-induced cytopathic effect incubated for 3 to 6 days by light microscopic analysis; assay type: functional, cell-based; settings: Human alphaherpesvirus 2, HEL
[20] = Cytotoxicity against human HEL cells assessed as changes in cell morphology incubated for 3 to 6 days by light microscopy; assay type: cell-based; settings: time 3-6 day
Outline: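 Human embryonic lung fibroblasts incubated with serial compound dilutions alongside the antiviral assays, 37 °C, 3–6 days. Morphology inspected by light microscopy; minimal cytotoxic concentration taken as lowest concentration giving minimal morphological change.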

[21] = system: Felid alphaherpesvirus 1; assay: Antiviral activity against Feline herpesvirus infected in cat CRFK cells assessed as reduction in virus-induced cytopathic effect incubated for 3 to 6 days by light microscopic analysis; assay type: functional, organism-based; settings: Felid alphaherpesvirus 1, CRFK
[22] = Cytotoxicity against human HeLa cells assessed as changes in cell morphology incubated for 3 to 6 days by light microscopic analysis; assay type: cell-based; settings: time 3-6 day; outline: as §2
[23] = Cytotoxicity against dog MDCK cells assessed as changes in cell morphology incubated for 3 to 6 days by light microscopy; assay type: cell-based, Canis lupus familiaris; settings: time 3-6 day

O=C(N/N=C1\SCC(=O)N1CCc1ccccc1)c1[nH]c2ccc(F)cc2c1-c1ccccc1
> 10 µg/mL: MCC [20]
> 100 µg/mL: EC50 [1] | EC50 [2] | EC50 [3] | EC50 [4] | EC50 [5] | EC50 [6] | EC50 [8] | EC50 [9] | EC50 [10] | EC50 [11] | EC50 [12] | EC50 [14] | EC50 [15] | EC50 [16] | EC50 [17] | EC50 [19] | EC50 [21]
17 µg/mL: CC50 [13]
10 µg/mL: MCC [7]
>= 108 ug ml-1: CC50 [18]

O=C(NNC(=S)NCc1ccccc1)c1[nH]c2ccc(F)cc2c1-c1ccccc1
4 µg/mL: MCC [22]
> 10 µg/mL: MCC [20]
> 100 µg/mL: EC50 [1] | EC50 [2] | EC50 [3] | EC50 [4] | EC50 [5] | EC50 [6] | EC50 [8] | EC50 [9] | EC50 [10] | EC50 [11] | EC50 [12] | EC50 [14] | EC50 [15] | EC50 [16] | EC50 [17] | EC50 [19] | EC50 [21]
11 µg/mL: CC50 [18]
1.9 µg/mL: CC50 [13]
10 µg/mL: MCC [7]

CCN1C(=O)CS/C1=N\NC(=O)c1[nH]c2ccc(F)cc2c1-c1ccccc1
> 100 µg/mL: EC50 [1] | EC50 [2] | EC50 [3] | EC50 [4] | EC50 [5] | EC50 [6] | EC50 [8] | EC50 [9] | EC50 [10] | EC50 [11] | EC50 [12] | CC50 [13] | EC50 [14] | EC50 [15] | EC50 [16] | EC50 [17] | EC50 [19] | MCC [20] | EC50 [21]
20 µg/mL: MCC [7]
> 125 µg/mL: CC50 [18]

O=C(NNC(=S)NCCc1ccccc1)c1[nH]c2ccc(F)cc2c1-c1ccccc1
> 100 µg/mL: EC50 [1] | EC50 [2] | EC50 [3] | EC50 [4] | EC50 [5] | EC50 [6] | EC50 [8] | EC50 [9] | EC50 [10] | EC50 [11] | EC50 [12] | EC50 [14] | EC50 [15] | EC50 [16] | EC50 [17] | EC50 [19] | EC50 [21]
2 µg/mL: MCC [23]
10 µg/mL: MCC [7] | MCC [20]
11 µg/mL: CC50 [18]
4 µg/mL: MCC [22]
1.9 µg/mL: CC50 [13]

CN1C(=O)CS/C1=N\NC(=O)c1[nH]c2ccc(F)cc2c1-c1ccccc1
> 100 µg/mL: EC50 [1] | EC50 [2] | EC50 [3] | EC50 [4] | EC50 [5] | EC50 [6] | EC50 [8] | EC50 [9] | EC50 [10] | EC50 [11] | EC50 [12] | CC50 [13] | EC50 [14] | EC50 [15] | EC50 [16] | EC50 [17] | EC50 [19] | MCC [20] | EC50 [21]
> 125 µg/mL: CC50 [18]
20 µg/mL: MCC [7]

O=C(N/N=C1\SCC(=O)N1Cc1ccccc1)c1[nH]c2ccc(F)cc2c1-c1ccccc1
≥ 10 µg/mL: MCC [7]
> 100 µg/mL: EC50 [1] | EC50 [2] | EC50 [3] | EC50 [4] | EC50 [5] | EC50 [6] | EC50 [8] | EC50 [9] | EC50 [10] | EC50 [11] | EC50 [12] | CC50 [13] | EC50 [14] | EC50 [15] | EC50 [16] | EC50 [17] | EC50 [19] | EC50 [21]
38 µg/mL: CC50 [18]
> 10 µg/mL: MCC [20]

CCCCN1C(=O)CS/C1=N\NC(=O)c1[nH]c2ccc(F)cc2c1-c1ccccc1
> 10 µg/mL: MCC [20]
> 100 µg/mL: EC50 [1] | EC50 [2] | EC50 [3] | EC50 [4] | EC50 [5] | EC50 [6] | EC50 [8] | EC50 [9] | EC50 [10] | EC50 [11] | EC50 [12] | CC50 [13] | EC50 [14] | EC50 [15] | EC50 [16] | EC50 [17] | EC50 [19] | EC50 [21]
>= 98 ug ml-1: CC50 [18]
